Activity calls are given as the source filed them. The rule behind the calls is not given here.
Key:
[1] = target: T1, Tyrosine-protein phosphatase non-receptor type 11 (Homo sapiens, UniProt Q06124); test: Inhibition of SHP2 (unknown origin) using p-nitrophenyl phosphate substrate by microplate spectrophotometry
T1 sequence (Q06124 whole entry): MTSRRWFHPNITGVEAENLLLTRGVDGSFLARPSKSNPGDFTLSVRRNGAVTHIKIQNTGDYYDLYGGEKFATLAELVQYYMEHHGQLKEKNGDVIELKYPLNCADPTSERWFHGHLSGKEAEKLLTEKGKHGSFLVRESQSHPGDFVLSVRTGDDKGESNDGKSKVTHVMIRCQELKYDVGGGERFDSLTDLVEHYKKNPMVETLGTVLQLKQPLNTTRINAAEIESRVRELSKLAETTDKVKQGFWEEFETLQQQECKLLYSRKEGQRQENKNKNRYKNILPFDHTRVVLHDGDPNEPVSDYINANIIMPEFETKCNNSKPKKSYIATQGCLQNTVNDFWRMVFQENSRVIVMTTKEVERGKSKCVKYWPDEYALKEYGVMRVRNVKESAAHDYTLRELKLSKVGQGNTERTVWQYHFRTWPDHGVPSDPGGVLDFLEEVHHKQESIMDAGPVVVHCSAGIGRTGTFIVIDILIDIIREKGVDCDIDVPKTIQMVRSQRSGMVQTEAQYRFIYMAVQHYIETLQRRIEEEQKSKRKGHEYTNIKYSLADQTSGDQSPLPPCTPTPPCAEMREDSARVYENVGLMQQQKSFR

[2] = target: T2, Tyrosine-protein phosphatase non-receptor type 11 (Homo sapiens) (UniProt Q06124); test: Inhibition of SHP2 in human NCI-H1975 cells assessed as reduction in EGF-induced Erk1/2 phosphorylation at 2 uM after 60 mins by immunoblot analysis; assay type: cell-based
T2 sequence (whole entry): T1 sequence (Q06124 whole entry)
In short: (§1)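 H1975 cells serum-starved overnight, treated with vehicle or compound for 3 h, then left unstimulated or stimulated with 5 ng/mL EGF for 60 min. Lysates resolved by SDS-PAGE and immunoblotted for paxillin pY118 and phospho-Erk1/2.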

[3] = target: T2, Tyrosine-protein phosphatase non-receptor type 11 (Homo sapiens); test: Inhibition of SHP2 dephosphorylation activity in human NCI-H1975 cells assessed as increase in paxillin (pY118) phosphorylation at 2 uM after 60 mins by immunoblot analysis; assay type: cell-based; design: Activity: scale not given: the % may be the effect or the level left; in short: as §1
[4] = organism: Mus musculus; test: Anticancer activity against mouse 32D cells bearing KITD814V mutant assessed as ligand dependent growth inhibition at 5 uM measured after 6 hrs; assay type: functional, cell-based; settings: in the assay text read “ligand independent” for “ligand dependent”
In short: (§2)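 32D myeloid cells retrovirally transduced with WT KIT or KITD814V and sorted on EGFP. Starved 6–8 h in IMDM/0.2% BSA without serum or growth factors. Plated at 5×10^4 cells in triplicate in IMDM/10% FBS, with 10 ng/mL IL-3 for WT KIT and no growth factors for KITD814V, ± inhibitor. Cultured 48 h, pulsed 6 h with 1.0 μCi [3H]thymidine, CPM counted. Four independent experiments.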

[5] = organism: Mus musculus; test: Anticancer activity against mouse 32D cells bearing wild-type KIT assessed as ligand dependent growth inhibition at 1 to 5 uM measured after 6 hrs; assay type: functional, cell-based; in short: as §2
[6] = target: T2, Tyrosine-protein phosphatase non-receptor type 11 (Homo sapiens); test: Inhibition of SHP2 in human SKBR3 cells assessed as inhibition of total Erk1/2 phosphorylation level at 1 to 10 uM measured after 4 days by matrigel assay; assay type: cell-based; settings: SK-BR-3
In short: (§3)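 SKBR3 cells grown in Matrigel with vehicle or compound (1 to 10 μM), three dishes per condition. After 4 days cells recovered from Matrigel and lysed in PLC buffer with protease inhibitors. Total and phospho Erk1/2 and Akt detected by SDS-PAGE immunoblot.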

[7] = target: T2, Tyrosine-protein phosphatase non-receptor type 11 (Homo sapiens); test: Inhibition of SHP2 in human NCI-H1975 cells assessed as reduction in EGF-induced Erk1/2 phosphorylation after 60 mins by immunoblot analysis; assay type: cell-based; in short: as §1
[8] = target: T2, Tyrosine-protein phosphatase non-receptor type 11 (Homo sapiens); test: Inhibition of SHP2 dephosphorylation activity in human NCI-H1975 cells assessed as increase in paxillin (pY118) phosphorylation after 60 mins by immunoblot analysis; assay type: cell-based; in short: as §1
[9] = target: Mast/stem cell growth factor receptor Kit (Homo sapiens) (UniProt P10721); test: Inhibition of KIT D814V mutant (unknown origin) expressed in serum starved mouse 32D cells assessed as inhibition of Akt activation at 1 to 5 uM measured after 2 hrs by immunoblot analysis; assay type: cell-based
Chain of Mast/stem cell growth factor receptor Kit (Homo sapiens) (P10721 whole entry): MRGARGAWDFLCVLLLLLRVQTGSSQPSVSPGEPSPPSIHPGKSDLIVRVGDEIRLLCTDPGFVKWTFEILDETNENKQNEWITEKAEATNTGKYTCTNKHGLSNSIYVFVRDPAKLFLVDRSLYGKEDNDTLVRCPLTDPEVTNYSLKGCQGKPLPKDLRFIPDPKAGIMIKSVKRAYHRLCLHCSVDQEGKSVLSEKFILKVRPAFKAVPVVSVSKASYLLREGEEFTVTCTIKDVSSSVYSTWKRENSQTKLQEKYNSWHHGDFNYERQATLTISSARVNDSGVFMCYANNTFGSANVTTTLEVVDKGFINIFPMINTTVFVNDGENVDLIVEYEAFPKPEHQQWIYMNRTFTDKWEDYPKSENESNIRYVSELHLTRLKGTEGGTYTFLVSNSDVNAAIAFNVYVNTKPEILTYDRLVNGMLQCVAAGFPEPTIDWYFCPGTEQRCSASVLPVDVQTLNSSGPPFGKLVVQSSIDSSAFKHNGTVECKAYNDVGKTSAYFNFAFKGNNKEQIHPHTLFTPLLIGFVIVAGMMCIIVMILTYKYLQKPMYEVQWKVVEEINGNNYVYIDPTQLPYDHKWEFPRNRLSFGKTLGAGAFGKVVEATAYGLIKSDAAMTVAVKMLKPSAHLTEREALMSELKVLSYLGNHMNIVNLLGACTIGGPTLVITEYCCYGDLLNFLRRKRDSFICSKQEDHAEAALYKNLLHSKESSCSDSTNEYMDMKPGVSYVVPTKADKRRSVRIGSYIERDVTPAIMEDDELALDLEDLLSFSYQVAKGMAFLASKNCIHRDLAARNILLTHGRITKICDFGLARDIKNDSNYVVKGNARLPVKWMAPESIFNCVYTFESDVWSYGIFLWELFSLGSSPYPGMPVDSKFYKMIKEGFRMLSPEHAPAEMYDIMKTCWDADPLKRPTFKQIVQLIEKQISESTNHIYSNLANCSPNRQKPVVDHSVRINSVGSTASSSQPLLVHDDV
In short: (§4)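 Sorted 32D cells expressing WT KIT or KITD814V, starved of serum and growth factors for 6 h. Treated with compound for 2 h, then lysed in NP-40 buffer with phosphatase and protease inhibitors. Equal protein amounts immunoblotted for phospho and total Akt and Erk1/2, ECL detection. Two independent experiments.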

[10] = target: Mast/stem cell growth factor receptor Kit (Homo sapiens) (UniProt P10721); test: Effect on wild type KIT (unknown origin) expressed in serum starved mouse 32D cells assessed as effect on Erk1/2 activation at 1 to 5 uM measured after 2 hrs by immunoblot analysis; assay type: cell-based; in short: as §4
[11] = target: Mast/stem cell growth factor receptor Kit (Homo sapiens) (UniProt P10721); test: Effect on wild type KIT (unknown origin) expressed in serum starved mouse 32D cells assessed as effect on Akt activation at 1 to 5 uM measured after 2 hrs by immunoblot analysis; assay type: cell-based; in short: as §4
[12] = organism: Mus musculus; test: Anticancer activity against mouse 32D cells bearing KITD814V mutant assessed as ligand dependent growth inhibition at 1 uM measured after 6 hrs; assay type: functional, cell-based; settings: in the assay text read “ligand independent” for “ligand dependent”; in short: as §2
[13] = system: SK-BR-3; test: Anticancer activity against human SKBR3 cells assessed as growth inhibition at 3 uM measured within 24 hrs by matrigel assay; assay type: functional, cell-based
In short: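 About 300000 SKBR3 cells seeded into 150 μL growth factor reduced Matrigel. Three dishes per condition received medium containing DMSO vehicle or compound. Colonies imaged every 24 h under a stereo microscope. Cross-sectional area of individual colonies measured from the images.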

[14] = target: Receptor-type tyrosine-protein phosphatase alpha (Homo sapiens, UniProt P18433); test: Inhibition of PTPalpha (unknown origin)
Chain of Receptor-type tyrosine-protein phosphatase alpha (P18433 whole entry): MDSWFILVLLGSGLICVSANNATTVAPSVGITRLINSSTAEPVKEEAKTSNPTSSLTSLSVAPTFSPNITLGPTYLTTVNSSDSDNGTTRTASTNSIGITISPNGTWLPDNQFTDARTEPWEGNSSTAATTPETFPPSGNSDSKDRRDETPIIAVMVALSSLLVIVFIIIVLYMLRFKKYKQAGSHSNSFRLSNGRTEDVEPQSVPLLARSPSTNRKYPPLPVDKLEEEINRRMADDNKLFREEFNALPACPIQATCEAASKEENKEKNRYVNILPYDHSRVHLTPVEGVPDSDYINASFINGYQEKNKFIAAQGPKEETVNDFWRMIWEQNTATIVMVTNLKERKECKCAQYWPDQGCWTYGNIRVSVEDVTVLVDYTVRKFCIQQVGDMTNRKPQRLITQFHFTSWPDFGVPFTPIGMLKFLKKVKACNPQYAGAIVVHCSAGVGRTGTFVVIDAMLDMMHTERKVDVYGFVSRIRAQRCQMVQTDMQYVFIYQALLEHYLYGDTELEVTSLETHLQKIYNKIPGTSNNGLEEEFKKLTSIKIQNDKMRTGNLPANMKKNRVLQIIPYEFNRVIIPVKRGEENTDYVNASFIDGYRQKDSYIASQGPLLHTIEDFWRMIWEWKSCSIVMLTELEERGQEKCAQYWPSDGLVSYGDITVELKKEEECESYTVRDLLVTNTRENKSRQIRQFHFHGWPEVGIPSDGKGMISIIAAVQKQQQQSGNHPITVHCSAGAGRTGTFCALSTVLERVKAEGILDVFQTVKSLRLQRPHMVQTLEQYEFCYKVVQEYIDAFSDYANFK

[15] = system: NCI-H1975; test: Anticancer activity against human NCI-H1975 cells after 2 days by MTT assay; assay type: functional, cell-based
In short: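 H1975 NSCLC cells in RPMI-1640 with 10% FBS at 37 °C, 5% CO2. 3×10^3 cells/well, treated 2 days in RPMI-1640 with 0.5% FBS. MTT at 50 μg/mL for 3–4 h, formazan dissolved in DMSO, OD read at 540 nm. Media-only wells used for background. IC50 from dose–response.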

[16] = system: Bone marrow cell; test: Reduction in growth of C57BL/6 mouse Bone marrow cell bearing KITD814V mutant at 5 uM after 6 hrs; assay type: functional, cell-based
[17] = target: Receptor-type tyrosine-protein phosphatase epsilon (Homo sapiens, UniProt P23469); test: Inhibition of PTPepsilon (unknown origin)
Chain of Receptor-type tyrosine-protein phosphatase epsilon (P23469 whole entry): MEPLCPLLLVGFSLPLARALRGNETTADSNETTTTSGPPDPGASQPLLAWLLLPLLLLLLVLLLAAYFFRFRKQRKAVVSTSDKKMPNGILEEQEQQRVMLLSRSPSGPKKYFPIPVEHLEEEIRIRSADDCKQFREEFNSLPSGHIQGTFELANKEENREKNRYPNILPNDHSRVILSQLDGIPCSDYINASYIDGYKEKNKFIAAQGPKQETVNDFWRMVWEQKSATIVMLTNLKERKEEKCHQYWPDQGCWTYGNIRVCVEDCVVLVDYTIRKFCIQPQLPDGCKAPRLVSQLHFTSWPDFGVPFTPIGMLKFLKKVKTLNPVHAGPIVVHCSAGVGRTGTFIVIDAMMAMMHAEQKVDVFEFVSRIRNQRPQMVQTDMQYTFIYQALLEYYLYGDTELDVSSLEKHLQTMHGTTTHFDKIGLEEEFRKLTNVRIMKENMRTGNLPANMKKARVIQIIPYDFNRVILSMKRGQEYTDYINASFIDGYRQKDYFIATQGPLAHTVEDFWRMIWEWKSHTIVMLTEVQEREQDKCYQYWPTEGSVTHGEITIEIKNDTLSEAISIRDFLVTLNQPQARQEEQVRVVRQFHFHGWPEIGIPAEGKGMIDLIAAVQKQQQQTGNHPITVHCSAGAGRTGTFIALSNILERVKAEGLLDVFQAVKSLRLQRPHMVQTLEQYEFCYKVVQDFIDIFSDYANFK

[18] = target: T2, Tyrosine-protein phosphatase non-receptor type 11 (Homo sapiens); test: Inhibition of SHP2 in human NCI-H1975 cells assessed as reduction in EGF-induced Erk1/2 phosphorylation after 60 mins by immunoblot analysis in presence of SHP2 siRNA; assay type: cell-based
In short: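 H1975 cells transfected with SHP2 or scrambled siRNA using Lipofectamine 2000 for 6 h, then recovered in RPMI1640 with 10% FBS. Serum-starved overnight, treated with compound for 3 h, stimulated with 5 ng/mL EGF for 60 min. Phospho-Erk1/2 measured by immunoblot.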

[19] = target: Mast/stem cell growth factor receptor Kit (Homo sapiens) (UniProt P10721); test: Inhibition of KIT D814V mutant (unknown origin) expressed in serum starved mouse 32D cells assessed as inhibition of total Erk1/2 activation at 1 to 5 uM measured after 2 hrs by immunoblot analysis; assay type: cell-based; in short: as §4
[20] = system: NCI-H1975; test: Effect on PMA-induced Erk1/2 phosphorylation in human NCI-H1975 cells at 0.5 to 2 uM after 30 mins by immunoblot analysis; assay type: functional, cell-based
[21] = target: T2, Tyrosine-protein phosphatase non-receptor type 11 (Homo sapiens); test: Inhibition of SHP2 in human SKBR3 cells assessed as inhibition of total Akt phosphorylation level at 1 to 10 uM measured after 4 days by matrigel assay; assay type: cell-based; settings: SK-BR-3; in short: as §3
[22] = system: Bone marrow cell; test: Reduction in growth of C57BL/6 mouse Bone marrow cell bearing KITD814V mutant at 1 uM after 6 hrs; assay type: functional, cell-based

CCCN(CC1CC1)C(=O)CCC(=O)Nc1cccc(-c2c(I)c3cc(C(=O)O)c(O)cc3n2C)c1
IC50 [1]: > 20 µM

Cn1c(-c2cccc(NC(=O)C(=O)O)c2)c(I)c2cc(C(=O)O)c(O)cc21
inhibition [2]: inactive | inhibition [3]: inactive

Cn1c(-c2ccccc2)c(-c2cn(CCC(=O)Nc3ccc(-c4ccccc4)cc3)nn2)c2cc(C(=O)O)c(O)cc21
inhibition [4]: Active | inhibition [5]: inactive

Cn1c(-c2cccc(NC(=O)C(=O)Nc3ccc(-c4ccsc4)cc3)c2)c(I)c2cc(C(=O)O)c(O)cc21
inhibition [6]: Active | inhibition [7]: Dose-dependent effect | inhibition [8]: Dose-dependent effect | inhibition [9]: Dose-dependent effect | inhibition [10]: inactive | inhibition [11]: inactive | inhibition [12]: Active | inhibition [13]: Active | inhibition [2]: 40% | inhibition [4]: Active | IC50 [14]: > 100 µM | inhibition [15]: Dose-dependent effect | IC50 ([15]; NCI-H1975, 48 h): 0.17 µM | inhibition [5]: inactive | inhibition [16]: Active | Activity [3]: 30% | IC50 [17]: > 20 µM | inhibition [18]: inactive | inhibition [19]: Dose-dependent effect | Activity [20]: inactive | inhibition [21]: Active | inhibition [22]: Active
